According to ChEMBL document CHEMBL5357067, “Selective (α)-l-Rhamnosylation and Neuroprotective Activity Exploration of Cardiotonic Steroids” (ACS Med Chem Lett, 2024):
Activity calls are given as the source filed them. The calls are words filed in the database; no cut-off is given here.

Experiments:
Assay type in all cases: functional, cell-based
[1] = test system: Glial cell; assay: Antiinflammatory activity in C57BL/6J mouse primary glial cells assessed as effect on IL-1 mRNA level at 200 nM incubated for 24 hrs by qPCR analysis
[2] = test system: Glial cell; assay: Antiinflammatory activity in C57BL/6J mouse primary glial cells assessed as effect on IL-6 mRNA level at 200 nM incubated for 24 hrs by qPCR analysis
[3] = test system: Glial cell; assay: Antiinflammatory activity in C57BL/6J mouse primary glial cells assessed as effect on TNF-alpha mRNA level at 200 nM incubated for 24 hrs by qPCR analysis
[4] = test system: Glial cell; assay: Antiinflammatory activity in C57BL/6J mouse primary glial cells assessed as effect on IKBKE mRNA level at 200 nM incubated for 24 hrs by qPCR analysis
[5] = test system: Glial cell; assay: Antiinflammatory activity in C57BL/6J mouse primary glial cells assessed as decrease in LPS-induced IL-1 mRNA level at 200 nM preincubated for 24 hrs followed by LPS stimulation by qPCR analysis
In short: (§1)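 Primary glia from whole brains of 1–2-day-old neonatal C57BL/6J mice (meninges removed, collected in Ca/Mg-free HBSS, oligodendrocytes and neurons separated off). Cells were given 200 nM steroid and stimulated with LPS 250 ng/mL. DMSO served as negative control. Gene expression was measured by qPCR. Data are mean ± SEM, analysed by two-way ANOVA with Newman-Keuls post hoc test.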

[6] = test system: Glial cell; assay: Antiinflammatory activity in C57BL/6J mouse primary glial cells assessed as decrease in LPS-induced IL-6 mRNA level at 200 nM preincubated for 24 hrs followed by LPS stimulation by qPCR analysis; in short: as §1
[7] = test system: Glial cell; assay: Antiinflammatory activity in C57BL/6J mouse primary glial cells assessed as decrease in LPS-induced TNF-alpha mRNA level at 200 nM preincubated for 24 hrs followed by LPS stimulation by qPCR analysis; in short: as §1
[8] = test system: Glial cell; assay: Antiinflammatory activity in C57BL/6J mouse primary glial cells assessed as decrease in LPS-induced IKBKE mRNA level at 200 nM preincubated for 24 hrs followed by LPS stimulation by qPCR analysis; in short: as §1

Structure (SMILES)	Activity [1]	Activity [2]	Activity [3]	Activity [4]	Activity [5]	Activity [6]	Activity [7]	Activity [8]
C[C@@H]1O[C@@H](O[C@H]2C[C@@H]3O[C@@H]4C[C@]5(C)[C@@H](C6=CC(=O)OC6)CC[C@]5(O)[C@@H]5CC[C@](O)(C2)[C@@]3(CO)[C@H]54)[C@H](O)[C@H](O)[C@H]1O	inactive	inactive	inactive	inactive	Active	Active	Active	Active
C[C@]12C[C@H]3O[C@H]4C[C@H](O)C[C@@]5(O)CC[C@H]([C@H]3[C@@]45CO)[C@@]1(O)CC[C@@H]2C1=CC(=O)OC1	inactive	inactive	inactive	inactive	inactive	inactive	inactive	inactive
C[C@@H]1O[C@@H](OC[C@@]23[C@@H]4[C@H]5CC[C@]2(O)C[C@@H](O)C[C@@H]3O[C@@H]4C[C@]2(C)[C@@H](C3=CC(=O)OC3)CC[C@]52O)[C@H](O)[C@H](O)[C@H]1O	inactive	inactive	inactive	inactive	–	inactive	Active	Active
C[C@@H]1O[C@@H](O[C@H]2C[C@@H](O)[C@]3(CO)[C@H]4[C@H](O)C[C@]5(C)[C@@H](C6=CC(=O)OC6)CC[C@]5(O)[C@@H]4CC[C@]3(O)C2)[C@H](O)[C@H](O)[C@H]1O	inactive	inactive	inactive	inactive	Active	Active	Active	Active
C[C@H]1O[C@@H](O[C@H]2[C@@H](O)C[C@H](O[C@H]3[C@@H](O)C[C@H](O[C@H]4CC[C@@]5(C)[C@H](CC[C@@H]6[C@@H]5C[C@@H](O)[C@]5(C)[C@@H](C7=CC(=O)OC7)CC[C@]65O)C4)O[C@@H]3C)O[C@@H]2C)C[C@H](O)[C@@H]1O	inactive	inactive	inactive	inactive	–	–	–	–
C[C@@H]1O[C@@H](O[C@H]2CC[C@]3(CO)[C@H]4CC[C@]5(C)[C@@H](C6=CC(=O)OC6)CC[C@]5(O)[C@@H]4CC[C@]3(O)C2)[C@H](O)[C@H](O)[C@H]1O	inactive	inactive	inactive	inactive	Active	Active	Active	Active
